Measurements reported in ChEMBL document CHEMBL4513216, “Probing the Open Global Health Chemical Diversity Library for Multistage-Active Starting Points for Next-Generation Antimalarials” (ACS Infect Dis, 2020).

Assay: Toxicity liver stage against HepG2, at 10uM
Type: cell-based
Design: test concentration 10 uM, cell line HepG2-A16-CD81EGFP
Conditions: human, HepG2-A16-CD81EGFP cells; read-out: INHIBITION
Summary of the method: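 Uninfected HepG2-A16-CD81EGFP cells, 3 × 10^3 per well, 1536-well, plated on prespotted compound at 10 μM final, parasite-free screening media added to match infected plates; puromycin 10 μM positive, DMSO 0.5% negative; run in parallel with 48 h PbLuc assay at 37 °C, 5% CO2; viability by CellTiter-Glo luminescence, normalized to controls.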

Compound	cytotoxicity at 10 µM [%]
CCS(=O)(=O)N1CCc2ccc(NC(=O)Nc3cccc(F)c3)cc21	38.4
CC1=C(C#N)C(=O)N(C)C(=O)/C1=C\C1=Cc2ccccc2OC1	-39.4
Cc1nc(NC(=O)c2c(-n3cnnn3)sc3c2CCCC3)sc1C	2.03
Cc1cnc(NC(=O)c2csc(NC3CCCC3)n2)s1	45.8
CCCc1cc(=O)[nH]c(-n2nc(C3CC3)cc2N)n1	31.3
CC(C)c1cc(=O)[nH]c(-n2nc(C3CC3)cc2N)n1	33.9
Cc1cs/c(=N/C(=O)c2csc(NCC(C)C)n2)[nH]1	22.9
Cc1[nH]/c(=N\C(=O)c2csc(NCC(C)C)n2)sc1C	47.4
Cc1cc(CN2CCc3nc(N4CCOCC4)nc(O)c3CC2)c(C)s1	6.3
CC(C)(C)n1nnnc1CN(Cc1ccccc1)Cc1ccccc1Cl	8.56
Cn1cncc1CN1CCCC1c1cncc(Oc2ccc(Cl)cc2)n1 (centres undefined)	11
COc1ccc(CN2CCOC(CCc3ccnc(N)c3)C2)cc1 (centres undefined)	13.3
CN(C)S(=O)(=O)N1CCCC(c2cccc(Cc3ccc(F)cc3)n2)C1 (centres undefined)	38.9
COC1CCN(c2ccc(NC(=O)C3CC3)cc2C(F)(F)F)CC1	39.5
Cc1cnn(C2CN(c3ccccc3S(=O)(=O)C(F)(F)F)C2)c1	11.5
Cc1cnn(CC(C)NCc2cc(=O)n3ccccc3n2)c1 (centres undefined)	-5.3
Cc1c(Cl)cccc1OCC(=O)NC1(C#N)CCSC1 (centres undefined)	37.8
Cc1sc(NC(=O)CN2CCCC(c3ncc[nH]3)C2)c(C)c1C (centres undefined)	28.1
COCCN(CCOC)C(=O)c1cnn(C)c1C	-149
CCN(CC(C)C#N)C(=O)CNc1ccc(C(N)=O)c(C)c1 (centres undefined)	8.54
COc1cc(C(=O)NS(=O)(=O)c2cc(Cl)sc2Cl)ccc1OC(F)F	-13.9
CC(C)Oc1ccc(NCc2ccc([S+](C)[O-])cc2)c(F)c1 (centres undefined)	22.4

Compound	cytotoxicity at 10 µM [%]
COc1cc2c(nn1)CCN(Cc1nnc(Cc3ccccc3)o1)C2	4.25
CCCn1nc2c(cc1=O)CN(c1ncnc3ccsc13)CC2	49.5
Cc1ccc(N2CCCN(C(=O)c3cn(C)c4ccccc34)CC2)nn1	-9.53
N#Cc1c(Cl)nsc1NCc1cccnc1OCC(F)(F)F	25.5
Cc1ccsc1C(=O)Nc1ccc(N2CCC(O)CC2)c(C#N)c1	33.2
CCc1nc(CNc2cc(Cl)ccc2OCC2CCCO2)no1 (centres undefined)	8.84
COc1ccccc1C1(CNc2nnc(C)c(C)c2C#N)CCCC1	34.4
CN(Cc1noc(C(C)(C)C)n1)Cc1ccccc1N1CCCCC1	-4.73
NC(=O)c1ccc(N2CCCCC2)c(NC(=O)c2cc(F)ccc2F)c1	7.57
O=C(C1CC1)N1CCC(Oc2ccccc2Cl)CC1	25.6
Brc1ccc(-c2nnc(CN(Cc3cccs3)CC3CCCO3)o2)s1 (centres undefined)	23.2
CCn1nc2c(cc1=O)CN(c1ncnc3ccsc13)CC2	49.6
CC(C)n1nc2c(cc1=O)CN(c1ncnc3ccccc13)CC2	52.2
Cc1cn2c(n1)C(CNCC1=Cc3ccccc3OC1)CCC2 (centres undefined)	27.7
Cc1nc(C)c(C(=O)NCc2nc3cccc(C)c3n2C)o1	40.1
Cc1ccc(-c2nc(CSCCC(=O)NC(N)=O)co2)c(C)c1	-6.4
Cc1cc(C2CCCN(CCc3ccc4c(c3)CCO4)C2)n[nH]1 (centres undefined)	-7.66
CNC(=O)c1cccnc1N1CCC(Oc2ccc(F)cc2)CC1	3.41
Cc1cc(CNc2ccnn2CC(C)C)ccc1-n1cncn1	24
O=C(c1ccc(Br)o1)N1CCN(Cc2ccc(OC(F)(F)F)cc2)CC1	21.7
COc1cc(N2CCC3(CC2)CN(CCO)c2ccccc23)ncn1	19.7
Cn1cc(CN2CCc3ccc(=O)n(CC4CC4)c3CC2)cn1	3.24

Compound	cytotoxicity at 10 µM [%]
COC[C@@]12CCO[C@@H]1CCN(C(=O)C1CC(F)(F)C1)C2	-97.4
Cc1ccc(C(=O)N2CCc3c(COCC4CC4)cncc3C2)o1	-74.2
CCCn1cc(-c2ccnc(NC3CCc4ccccc4C3)n2)c(C)n1 (centres undefined)	81.3
OCC1(Cc2ccccc2F)CCCN(c2ccc3ccccc3n2)C1 (centres undefined)	22.7
Cc1cnc(C)c(Oc2ccc(Cl)c(CN3CCCC3)c2Cl)n1	2.61
Cc1nnc(CN2C[C@H](NC(=O)C3CCOCC3)[C@@H](C(C)C)C2)s1	-3.41
CN1CCN(CCc2ncnn2-c2ccc3c(c2)OCO3)CC1	-0.00326
CNc1nc(C)cc(NCc2cc(C)cc3c(C)c(C)[nH]c23)n1	-30.2
CCS(=O)(=O)NCc1cccnc1N1CCCC(O)C1 (centres undefined)	1.91
Cc1nc(N)ncc1C(=O)N1CCCC(CCc2ccc(F)cc2)C1 (centres undefined)	-8.3
Cc1ncnc(N2CCCN(c3nc4ccccc4s3)CC2)c1C	55.5
Fc1ccc(N2CCCN(c3ccc(Cn4ccnc4)cn3)CC2)cc1	26.2
CN(C)CC1(O)CCCN(C(=O)Cn2ccc3ccccc32)CC1 (centres undefined)	-1.96
O=C(O)CSc1nnc(-c2cn[nH]c2)n1-c1ccccc1C(F)(F)F	1.2
CCc1cnc(N)nc1NC(C)c1ccc(C)c(C)c1 (centres undefined)	21.3
COc1ccc(CN(CC2CCCO2)c2nc3c(s2)c(C)nn3C)cc1 (centres undefined)	11.4
Cc1nc2c(c(NCC(O)C(F)(F)F)n1)CCNCC2 (centres undefined)	5.37
Cn1ncnc1-c1ccnc(NCCCc2ccncc2)n1	-1.41
COc1cc(Oc2ncccc2C(F)(F)F)ccc1CN1CCCC1	38.8
OC1CCN(c2ccnc(NCCc3ccccc3Cl)n2)C1 (centres undefined)	39.3
Cc1cc2c(N3CCC(N(C)Cc4nccs4)CC3)ncnc2s1	45
COc1cccc(C2CCN(c3ccc4cc[nH]c4n3)C2)c1OC (centres undefined)	50.2

Compound	cytotoxicity at 10 µM [%]
CN1CC2(CCN(C(=O)c3ccc4c(=O)n(C)cnc4c3)C2)OC1=O (centres undefined)	2.41
Cc1c(CN2CCCC(C(=O)c3ccc(C(C)(C)C)cc3)C2)cnn1C (centres undefined)	10.4
NCC1Cc2cccc(-c3nccc(N4CCC(O)CC4)n3)c2O1 (centres undefined)	-14.9
N[C@@H]1c2ccccc2C2(CCN(c3cccc(C(F)(F)F)n3)CC2)[C@H]1O	0.243
Cc1noc(-c2ccnc(Oc3ccc(CN4CCCC4)cc3F)c2)n1	15.7
Cc1ccc(CN2CCN(C(=O)c3ccc(Br)o3)CC2)cc1	1.16
Cc1sc2nc(CCN)nc(N3CC(N4CCCCC4)C3)c2c1C	-21.9
CCC(NC(=O)C1CCN(S(C)(=O)=O)CC1)c1ccc(C)cc1C (centres undefined)	-10.6
O=C1CC(c2ccc3c(c2)OCO3)c2cnn(C3CCCC3)c2N1 (centres undefined)	24.3
CCCn1cc(S(=O)(=O)N[C@H]2CN(CCO)C[C@@H]2C2CC2)cn1	-11.3
NC(=O)CCn1cc(CNCCCc2ccccc2O)c2ccccc21	8.92
OCC1CCCCN1c1ccc(-c2nc(-c3ccccc3F)no2)cn1 (centres undefined)	51.2
Cc1cc(SCC(=O)O)nc2nn(CC(F)F)c(C)c12	45.5
Cc1cccc(-c2noc(CN3CC(n4cc(C)cn4)C3)n2)c1	-8.8
Cc1noc(NC(=O)c2ccc(OC(F)(F)F)cc2)n1	33.5
Cc1noc(NC(=O)c2ccc(Br)cc2)n1	32.9
CC(C)Cc1ccc(S(=O)(=O)Nc2ccc(=O)n(C)c2)cc1	46.3
c1cnc(-c2nc(CN3CCOC(Cn4cncn4)C3)cs2)nc1 (centres undefined)	-15.2
Cc1nc2cc(C3CCN(Cc4cccc(F)c4F)C3)nn2c(O)c1C (centres undefined)	0.333
Cc1ccc(CN(Cc2ncc[nH]2)C2CC(C)(C)NC(C)(C)C2)o1	-15.2
Cc1ccc(N(CC(=O)c2ccc(Br)cc2)C2=NCCCCC2)cc1	36.5
Cc1ccc(CN(CCCn2ccnc2)Cc2c(F)cccc2F)s1	2.76

Compound	cytotoxicity at 10 µM [%]
COc1ccc(F)c(CN(CCCn2ccnc2)Cc2ccc(C)s2)c1	-7.14
COc1ccc(C)cc1CN1CCC(c2cc3ncccc3cn2)CC1	20.5
CN1CCC2(COCCN(Cc3cccc(C#N)c3)C2)C1 (centres undefined)	0.0422
COCCNC(=O)C1CN(Cc2ccncc2)Cc2ccnn2C1 (centres undefined)	-83
Clc1ccc(-c2ccc(C3CNCCO3)nc2)cc1 (centres undefined)	-5.86
Cn1ccnc1CN1CCC2(CC1)CN(c1ccccn1)CCO2	-0.335
CN(C)C[C@]12COC[C@H]1CN(Cc1ccccn1)C2	5.89
O=C([C@H]1C[C@H]2OCC[C@H]2N(Cc2ccoc2)C1)N1CCCCO1	-73.2
COc1ccc(CN2CCO[C@H]3[C@H](OCc4ccncc4)CC[C@@H]32)cc1	-30.9
CCS(=O)(=O)N1CCc2c(CN3CCOCC3)cncc2C1	4.35
COc1cc(N2CCC3(CCN(Cc4nccs4)CC3)C2)ncn1	-36
Cc1ccc(CN2CC[C@@H]3[C@@H]2CCN3C(=O)Cc2cccs2)o1	-119
Cc1nc(CN2CCN3C[C@H](Oc4cncnc4)C[C@H]3C2)cs1	-81.4
Fc1cccc(N2CCCC3(CN(Cc4nccs4)CCO3)C2)c1 (centres undefined)	-58.2
COc1cc(N2CCC3(CCN(Cc4csc(C)n4)C3=O)C2)ncn1 (centres undefined)	-104
Cc1noc(C)c1CN1CCC[C@]2(C[C@@H](Oc3ccccn3)CO2)C1	-67.1
Cc1cc(CN2C[C@@H]3CN(C(=O)c4cccn4C)CCO[C@@H]3C2)no1	-148
Cc1nc([C@H]2C[C@@H]3CCN(Cc4scnc4C)C[C@H]3O2)no1	-129
O=C1CC(c2ccncc2)C2(CCN(CCc3ccccc3)CC2)N1 (centres undefined)	-1.58
Cc1cnc(N2CCc3c(CNc4ccnc(C)n4)cncc3C2)nc1	-39.1
FC1(F)CCN(Cc2ccncc2)CC12CCN(c1cccnc1)C2 (centres undefined)	-94.8
